Results taken from ChEMBL document CHEMBL5150070, “Tricyclic SpiroLactams Kill Mycobacteria In Vitro and In Vivo by Inhibiting Type II NADH Dehydrogenases” (J Med Chem, 2022).
Converted amounts (≈) assume the structure as drawn. The source made the active and inactive calls. The calls are words filed in the database; no cut-off is given here.

Tests used:
[1] = tested on: Mycobacterium tuberculosis; test: Antimycobacterial activity against Mycobacterium tuberculosis H37Rv assessed as reduction in bacterial cell growth by measuring resazurin reduction incubated for 6 days by fluorescence microplate based assay; format: functional; conditions: time 6 day
[2] = Octanol/PBS partition coefficient, logD of compound at pH 7.4 measured after 2 hrs by shake flask method; format: physicochemical; conditions: octanol/water, pH 7.4, 2 h
Outline: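 A 10 mM DMSO stock was diluted 50-fold into 1:1 octanol:PBS pH 7.4 and shaken gently for 2 h at room temperature. Each phase was diluted 50-fold in MeOH and quantified by LC-MS/MS. LogD = log of the octanol/PBS concentration ratio from mass signals. Run in triplicate.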

Mycobacterium avium = test: Antibiotic activity against Mycobacterium avium TMC 724, ATCC-25291 assessed as reduction in bacterial cell growth by measuring resazurin reduction incubated for 6 days by fluorescence microplate based assay; format: functional; conditions: TMC 724, ATCC-25291, 144 h, time 6 day
[3] = tested on: Mycobacteroides abscessus; test: Antibiotic activity against Mycobacterium abscessus CIP104536, Smooth variant assessed as reduction in bacterial cell growth by measuring resazurin reduction incubated for 6 days by fluorescence microplate based assay; format: functional; conditions: 144 h, time 6 day
Escherichia coli = test: Antibiotic activity against Escherichia coli deltatolC BW25113 deltatolC assessed as reduction in bacterial cell growth by measuring resazurin reduction incubated for 6 days by fluorescence microplate based assay; format: functional; conditions: 144 h, time 6 day
Outline: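 E. coli BW25113, E. coli ΔtolC and S. aureus SH1000 were cultured and tested in cation-adjusted Mueller Hinton II broth. Viability was read by adding resazurin and measuring resorufin fluorescence at Ex 530 nm / Em 590 nm.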

[4] = tested on: Mycobacterium tuberculosis; test: Bactericidal activity against Non-replicating Mycobacterium tuberculosis ss18b-lux model assessed as decrease in luminescence at 10 to 10000 nM; format: functional, organism-based; conditions: dose 10-10000 nM, TDE = time-dependent effect
Outline: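 Non-replicating streptomycin-starved 18b-lux (14-day starvation) diluted to OD600 0.15 in white 96-well plates with compound and incubated at 37°C. Luminescence read on days 1, 2, 5 and 7 and expressed relative to no-antibiotic controls (n ≥ 3).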

[5] = tested on: Mycobacterium tuberculosis; test: Inhibition of Ndh2 in Mycobacterium tuberculosis assessed as increase in NADH/NAD+ ratio at 600 nM measured after 24 hrs
Outline: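 Mid-log H37Rv diluted to OD600 0.3 and exposed to compound at 37°C for 2 and 24 h. Pellets extracted in 0.2 M HCl (NAD⁺) or 0.2 M NaOH (NADH), bead-milled, heated 55°C 10 min, neutralised. NAD/NADH-Glo luminescence read against an NADH standard curve, corrected for OD600. Three independent experiments, duplicate technical replicates.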

[6] = Metabolic stability in mouse liver microsomes; format: ADME, Microsome

CC(C)[C@H]1CO[C@]23CCN(Cc4ccc(C(F)(F)F)cc4)C[C@H]2CCC(=O)N13
MIC98 [1]: 0.1 µM (≈ 0.0396 µg/mL)
logD [2]: 3.4
MIC (Mycobacterium avium): 0.55 µM (≈ 0.218 µg/mL)
MIC [3]: 5 µM (≈ 1.98 µg/mL)
MIC (Escherichia coli): 100 µM (≈ 39.6 µg/mL)
Activity [4]: Tde
inhibition [5]: Active
Drug metabolism [6]: Metabolite_Detected
